The results in this text go back to ChEMBL document CHEMBL2401669, “Discovery and structure-activity relationships of ent-Kaurene diterpenoids as potent and selective 11β-HSD1 inhibitors: potential impact in diabetes” (Eur J Med Chem, 2013).

Assay [1] deals with 11-beta-hydroxysteroid dehydrogenase 1 (Mus musculus) (UniProt P50172). Kind of assay: Inhibition of mouse 11beta-HSD1 expressed in HEK293 cell microsomes assessed as inhibition of [3H]cortisone conversion to [3H]cortisol at 1 uM by scintillation proximity assay. Particulars: Microsome. Put shortly:
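Primary single-concentration screen in the SPA. Mouse 11β-HSD1 HEK-293 stable-transfectant microsomes are incubated with NADPH and [3H]cortisone, and [3H]cortisol is captured by antibody-coupled protein A SPA beads. Inhibitory ratio is the average of two determinations, with deviation from the average of 10% of the average value.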
(Scintillation proximity formats need no separation of bound from free tracer.)

Assay [2] has as its target T1, 11-beta-hydroxysteroid dehydrogenase type 2 (Homo sapiens, UniProt P80365).
T1 sequence (P80365 whole entry): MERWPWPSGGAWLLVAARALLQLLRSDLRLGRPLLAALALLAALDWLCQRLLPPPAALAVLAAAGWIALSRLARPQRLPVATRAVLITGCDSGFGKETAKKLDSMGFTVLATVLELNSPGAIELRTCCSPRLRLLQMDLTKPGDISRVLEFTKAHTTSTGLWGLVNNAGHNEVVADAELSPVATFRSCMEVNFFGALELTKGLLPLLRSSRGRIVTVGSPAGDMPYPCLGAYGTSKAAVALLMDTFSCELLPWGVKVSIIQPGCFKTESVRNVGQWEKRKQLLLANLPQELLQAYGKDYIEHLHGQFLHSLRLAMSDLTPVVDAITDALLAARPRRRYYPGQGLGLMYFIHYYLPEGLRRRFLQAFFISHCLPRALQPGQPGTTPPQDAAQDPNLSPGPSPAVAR
Kind of assay: Inhibition of human 11beta-HSD2.

A further assay is filed under the species Homo sapiens. As to the kind of experiment: selectivity ratio of IC50 for human 11beta-HSD2 to IC50 for human 11beta-HSD1. Put shortly: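 Ratio of 11β-HSD2 IC50 to 11β-HSD1 IC50 for the same species (mouse or human). Both IC50s come from microsome-based scintillation proximity assays, averaged over at least two independent experiments with at least duplicate wells per concentration. Only compounds exceeding 50% inhibition in the primary screen were evaluated.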

The target in assay [3] is 11-beta-hydroxysteroid dehydrogenase 1 (Homo sapiens, UniProt P28845). Kind of assay: Inhibition of human 11beta-HSD1 expressed in HEK293 cell microsomes assessed as inhibition of [3H]cortisone conversion to [3H]cortisol by scintillation proximity assay. The arrangement: species or system Microsome. Put shortly:
(§1)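 Enzyme source: microsomal fraction from HEK-293 cells stably transfected with 11β-HSD1 (human or mouse), incubated with NADPH and [3H]cortisone. The [3H]cortisol product is captured by a monoclonal antibody on protein A-coated SPA beads. IC50 is averaged over at least two independent experiments, at least duplicate per concentration.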

Assay [4] concerns the target 11-beta-hydroxysteroid dehydrogenase 1 (Mus musculus, UniProt P50172). As to the kind of experiment: Inhibition of mouse 11beta-HSD1 expressed in HEK293 cell microsomes assessed as inhibition of [3H]cortisone conversion to [3H]cortisol by scintillation proximity assay. Details: species or system Microsome. An outline of the steps: as §1

Chain of 11-beta-hydroxysteroid dehydrogenase 1 (Homo sapiens, UniProt P28845) (P28845 whole entry): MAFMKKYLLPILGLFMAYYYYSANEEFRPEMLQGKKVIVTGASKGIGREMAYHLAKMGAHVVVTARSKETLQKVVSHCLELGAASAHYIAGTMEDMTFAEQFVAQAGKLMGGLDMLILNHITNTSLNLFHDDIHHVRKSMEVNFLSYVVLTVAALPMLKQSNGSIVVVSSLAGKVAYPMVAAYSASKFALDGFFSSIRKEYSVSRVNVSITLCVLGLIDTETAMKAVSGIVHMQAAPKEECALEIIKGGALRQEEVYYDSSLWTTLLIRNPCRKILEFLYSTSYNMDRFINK
Chain of 11-beta-hydroxysteroid dehydrogenase 1 (Mus musculus, UniProt P50172) (P50172 whole entry): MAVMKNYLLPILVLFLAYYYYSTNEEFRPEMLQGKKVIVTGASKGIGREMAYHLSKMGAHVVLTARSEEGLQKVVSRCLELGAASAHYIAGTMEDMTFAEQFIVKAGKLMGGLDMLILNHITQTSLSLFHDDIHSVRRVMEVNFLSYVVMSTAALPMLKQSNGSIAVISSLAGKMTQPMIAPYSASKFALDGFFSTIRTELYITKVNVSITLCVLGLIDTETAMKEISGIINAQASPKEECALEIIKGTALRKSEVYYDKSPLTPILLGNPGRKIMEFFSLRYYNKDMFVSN
Chain of 11-beta-hydroxysteroid dehydrogenase 1 (Mus musculus) (P50172 whole entry, looked up): as the sequence (P50172 whole entry) above

With `C=C1[C@H]2C[C@H](OC(=O)c3ccc(Br)cc3)[C@H]3[C@]4(C)CCC[C@@](C)(C(=O)O)[C@H]4CC[C@]3(C2)[C@@H]1O`, in assay [1], the inhibition (usually the change of the read-out against control, counted positive when it falls) was 32.7%.
Still for that read-out and setting: the result for `C=C1[C@H]2C[C@H](O)[C@H]3[C@]4(C)CCC[C@@](C)(CO)[C@H]4CC[C@]3(C2)[C@@H]1O` reads 27.3%.
The same measure, in the same setting: with `C[C@@]12CCC[C@@](C)(C(=O)O)[C@H]1CC[C@@]13C[C@H](C[C@H](O)[C@@H]21)[C@]1(CO1)[C@H]3O` the figure was 16.8%; with `C=C1[C@H]2C[C@H](O)[C@H]3[C@]4(C)CCC[C@@](C)(C(=O)OC)[C@H]4CC[C@]3(C2)[C@@H]1O`, 25.1%; with `C=C1[C@H]2C[C@H](O)[C@H]3[C@]4(C)CCC[C@@](C)(NC(=O)NC(C)(C)C)[C@H]4CC[C@]3(C2)[C@@H]1O`, 11.3%.
Still for that read-out and setting: the result for `C=C1C[C@@]23CC[C@H]4[C@@](C)(CCC[C@@]4(C)N=C=O)[C@@H]2CC[C@H]1C3` reads 55.5%; that for `C=C1[C@H]2C[C@H](O)[C@H]3[C@]4(C)CCC[C@@](C)(NC(=O)Nc5nccs5)[C@H]4CC[C@]3(C2)[C@@H]1O`, 5.39%.
In the case of `C=C1[C@H]2C[C@H](OC(=O)c3ccc(N(C)C)cc3)[C@H]3[C@]4(C)CCC[C@@](C)(C(=O)O)[C@H]4CC[C@]3(C2)[C@@H]1O`, the inhibition in assay [1] amounted to 34%.
Take `C=C1[C@H]2C[C@H](O)[C@H]3[C@]4(C)CCC[C@@](C)(NC(=O)Nc5cccc6ccccc56)[C@H]4CC[C@]3(C2)[C@@H]1O`: the figures for the IC50 in assay [2], in assay [3] and in assay [4] were 1.6 µM, 0.266 µM and greater than 1 µM, respectively. In addition, the Ratio IC50 in the assay listed under Homo sapiens was determined as 6.2. The inhibition in assay [1] stood at 52.2%.
Regarding `C=C1[C@H]2C[C@H](O)[C@H]3[C@]4(C)CCC[C@@](C)(NC(=O)NC)[C@H]4CC[C@]3(C2)[C@@H]1O`, in assay [1], the inhibition is 19.4%.
Take `C=C1[C@H]2C[C@H](O)[C@H]3[C@]4(C)CCC[C@@](C)(NC(=O)N5CCOCC5)[C@H]4CC[C@]3(C2)[C@@H]1O`: the inhibition in assay [1] turned out to be 21.4%.
On the same count and under the same terms, with `C=C1[C@H]2C[C@H](O)[C@H]3[C@]4(C)CCC[C@@](C)(NC(=O)N(C)OC)[C@H]4CC[C@]3(C2)[C@@H]1O` the figure was 16.1%; with `C=C1[C@H]2C[C@H](O)[C@H]3[C@]4(C)CCC[C@@](C)(NC(=O)N5CCNCC5)[C@H]4CC[C@]3(C2)[C@@H]1O`, 12.7%.
In the case of `C=C1[C@H]2C[C@H](OC(C)=O)[C@H]3[C@]4(C)CCC[C@@](C)(C(=O)O)[C@H]4CC[C@]3(C2)[C@@H]1O`, the IC50 – broadly, the midpoint of a concentration-inhibition curve – is 229 µM in assay [2], 0.116 µM in assay [3] and greater than 1 µM in assay [4]. For the same compound, the Ratio IC50 in the assay filed under Homo sapiens was 1970. Further, the inhibition in assay [1] was determined as 12.4%.
In the same order, the values of `C=C1[C@H]2C[C@H](O)[C@H]3[C@]4(C)CCC[C@@](C)(NC(=O)NC5CCCCC5)[C@H]4CC[C@]3(C2)[C@@H]1O` are greater than 100 µM, 0.165 µM, greater than 1 µM, greater than 605 and 16.3%.
For `C=C1[C@H]2C[C@H](O)[C@H]3[C@]4(C)CCC[C@@](C)(NC(=O)Nc5ccc(F)cc5)[C@H]4CC[C@]3(C2)[C@@H]1O`, the figures for the IC50 in assay [2], in assay [3] and in assay [4] were greater than 100 µM, 0.249 µM and greater than 1 µM, respectively. The Ratio IC50 in the assay listed under Homo sapiens was greater than 402. For the same compound, the inhibition in assay [1] is 7.92%.
As for `C=C1C(=O)[C@@]23CC[C@H]4[C@@](C)(CCC[C@@]4(C)C(=O)O)[C@@H]2[C@@H](O)C[C@H]1C3`, the inhibition in assay [1] is 25.3%.
On the same count and under the same terms, with `C=C1[C@H]2C[C@H](OC(=O)c3ccccc3)[C@H]3[C@]4(C)CCC[C@@](C)(C(=O)O)[C@H]4CC[C@]3(C2)[C@@H]1O` the figure was 21.3%.
On the same count and under the same terms, with `C=C1[C@H]2C[C@H](O)[C@H]3[C@]4(C)CCC[C@@](C)(C(=O)O)[C@H]4CC[C@]3(C2)[C@@H]1O` the figure was 16.5%.
`C=C1C[C@@]23CC[C@H]4[C@@](C)(CCC[C@@]4(C)NC(=O)NC45CC6CC(CC(C6)C4)C5)[C@@H]2CC[C@H]1C3`: the IC50 in assay [2] was greater than 100 µM; in assay [3] it was 0.407 µM; in assay [4] it was greater than 1 µM. Moreover, in the assay listed under Homo sapiens, the Ratio IC50 is greater than 246. Moreover, the inhibition in assay [1] came out at 18.2%.
`CC1(C)[C@@H](O)CC[C@]2(C)[C@H]3C(=O)C=C4[C@@H]5C[C@@](C)(C(=O)O)CC[C@]5(C)CC[C@@]4(C)[C@]3(C)CC[C@@H]12`: in assay [1], the inhibition amounted to 96.7%.
`C=C1C[C@@]23CC[C@H]4[C@@](C)(CCC[C@@]4(C)NC(=O)Nc4ccc(F)cc4)[C@@H]2CC[C@H]1C3`: the half-inhibitory concentration (IC50) in assay [2] was greater than 100 µM; in assay [3], 0.331 µM; in assay [4], greater than 1 µM. In the assay listed under Homo sapiens, the Ratio IC50 is greater than 302. Besides, the inhibition in assay [1] amounted to 25.9%.
For `C=C1[C@H]2C[C@H](O)[C@H]3[C@]4(C)CCC[C@@](C)(NC(=O)N5CCCC5)[C@H]4CC[C@]3(C2)[C@@H]1O`, the inhibition in assay [1] is 9.21%.
Still for that read-out and setting: with `C=C1C[C@@]23CC[C@@H]4[C@](C)(CF)CCC[C@@]4(C)[C@@H]2CC[C@H]1C3` the figure was 37.7%; with `C=C1[C@H]2C[C@H](OC(=O)N3CCOCC3)[C@H]3[C@]4(C)CCC[C@@](C)(C(=O)O)[C@H]4CC[C@]3(C2)[C@@H]1O`, 35.2%; with `C=C1[C@H]2C[C@H](O)[C@H]3[C@]4(C)CCC[C@@](C)(NC(=O)Nc5ccc(C(F)(F)F)cc5)[C@H]4CC[C@]3(C2)[C@@H]1O`, 3.69%.
Take `C=C1[C@H]2C[C@H](OC(=S)SC)[C@H]3[C@]4(C)CCC[C@@](C)(C(=O)O)[C@H]4CC[C@]3(C2)[C@@H]1O`: the half-maximal inhibitory concentration (IC50) in assay [2] is greater than 100 µM; in assay [3], 0.771 µM; in assay [4] it was greater than 1 µM. Further, the Ratio IC50 in the assay filed under Homo sapiens was greater than 130. The inhibition in assay [1] was found to be 11.1%.
Regarding `C=C1[C@@H](O)[C@@]23CC[C@H]4[C@@](C)(CCC[C@@]4(C)C(=O)O)[C@@H]2C=C[C@H]1C3`, the inhibition in assay [1] was 19.6%.
For the compound `C[C@H]1[C@H]2C[C@H](O)[C@H]3[C@]4(C)CCC[C@@](C)(C(=O)O)[C@H]4CC[C@]3(C2)[C@@H]1O`, in assay [1], the inhibition was determined as 11.6%.
On to `C[C@@]12CCC[C@@](C)(C(=O)O)[C@H]1CC[C@]13CC(=O)[C@@H](CC[C@H]12)C3`, for which the inhibition in assay [1] is 19.6%.
On to `C=C1[C@H]2C[C@H](O)[C@H]3[C@]4(C)CCC[C@@](C)(N=C=O)[C@H]4CC[C@]3(C2)[C@@H]1O`, for which the inhibition in assay [1] came out at 16.8%.
As to `C=C1[C@H]2C[C@H](OC(=O)Nc3nccs3)[C@H]3[C@]4(C)CCC[C@@](C)(C(=O)O)[C@H]4CC[C@]3(C2)[C@@H]1O`, in assay [1], the inhibition is 11.6%.
On to `C=C1[C@H]2CC[C@H]3[C@]4(C)CCC[C@@](C)(C(=O)O)[C@H]4CC[C@]3(C2)[C@@H]1F`, for which the inhibition in assay [1] is 56%.
As for `C=C1[C@H]2C[C@H](O)[C@H]3[C@]4(C)CCC[C@@](C)(NC(=O)Nc5ccccc5)[C@H]4CC[C@]3(C2)[C@@H]1O`, the results for the 50% inhibitory concentration (IC50) in assay [2], in assay [3] and in assay [4] were greater than 1000 µM, 0.0094 µM and greater than 1 µM, respectively. In the assay listed under Homo sapiens, the Ratio IC50 is greater than 10600. Further, the inhibition in assay [1] turned out to be 24.4%.
As to `C=C1[C@H]2C[C@H](O)[C@H]3[C@]4(C)CCC[C@@](C)(NC(=O)NC56CC7CC(CC(C7)C5)C6)[C@H]4CC[C@]3(C2)[C@@H]1O`, the IC50 is 0.7 µM in assay [2], 0.404 µM in assay [3] and greater than 1 µM in assay [4]. For the same compound, the Ratio IC50 in the assay listed under Homo sapiens worked out at 1.7. Besides, in assay [1], the inhibition amounted to 20.8%.
As to `C=C1C[C@@]23CC[C@H]4[C@@](C)(CCC[C@@]4(C)NC(=O)Nc4nccs4)[C@@H]2CC[C@H]1C3`, the inhibition in assay [1] was determined as 18.2%.
